{"data": "Measured values gathered from unrelated publications", "action": "inhibitor", "CDK5 with p25": "Cyclin-dependent kinase 5, with p25 (CDK5, Homo sapiens, UniProt Q00535)", "CDK5 with p35": "Cyclin-dependent kinase 5, with p35 (CDK5, Homo sapiens, UniProt Q00535)", "CDK5": "Cyclin-dependent kinase 5 (CDK5, Homo sapiens, UniProt Q00535)", "note": "Protocols differ between the studies behind these lines."}
{"SMILES": "COc1cc2ncnc(Nc3ccc(Oc4ccccc4)cc3C)c2cc1OC", "target": "CDK5 with p25", "assay": "enzyme activity", "conditions": "1 µM", "inhibition [%]": 7}
{"SMILES": "CN(C)C1CCN(CC#Cc2nn(C3CCCC3)c3nc(NCc4ccccc4)ncc23)C1 (centres unmarked)", "target": "CDK5 with p25", "assay": "enzyme activity, FRET", "conditions": "10 µM", "inhibition [%]": 3}
{"SMILES": "CC[C@H](C)[C@H](NC(=O)[C@H](CCC(N)=O)NC(=O)[C@H](CC(C)C)NC(=O)[C@H](CCSC)NC(=O)[C@H](CCCCN)NC(=O)[C@H](CO)NC(=O)[C@H](CO)NC(=O)[C@H](CCSC)NC(=O)[C@H](CC(C)C)NC(=O)[C@H](CC(N)=O)NC(=O)[C@@H](NC(=O)[C@@H](NC(=O)[C@H](CO)NC(=O)[C@H](CC(C)C)NC(=O)[C@H](CS)NC(=O)[C@H](CCCNC(=N)N)NC(=O)[C@H](CC(=O)O)NC(=O)[C@H](Cc1c[nH]c2ccccc12)NC(=O)[C@H](Cc1ccccc1)NC(=O)[C@H](C)NC(=O)[C@H](CCC(=O)O)NC(=O)[C@@H](N)CCCCN)C(C)C)[C@@H](C)CC)C(=O)N[C@@H](CC(N)=O)C(=O)N[C@@H](C)C(=O)O", "target": "CDK5 with p25", "assay": "enzyme activity, radiometric", "conditions": "10 µM", "inhibition [%]": 13}
{"SMILES": "Cc1ccc(Nc2nccc(N(C)c3ccc4c(C)n(C)nc4c3)n2)cc1S(N)(=O)=O", "target": "CDK5 with p25", "assay": "enzyme activity", "conditions": "10 µM", "inhibition [%]": 44}
{"SMILES": "CN1CC(Oc2cnc(C#N)cc2-c2ccn3nc(NC(=O)C4CC4)cc3c2)C1", "target": "CDK5 with p35", "assay": "enzyme activity", "conditions": "1 µM", "inhibition [%]": 12}
{"SMILES": "COc1cc(-c2cc(-c3ccc(N4CCNCC4)cc3)cnc2C)cc(OC)c1OC", "target": "CDK5", "assay": "enzyme activity", "conditions": "0.1 µM", "inhibition [%]": 2}
{"SMILES": "CCN1CCN(Cc2ccc(NC(=O)c3ccc(C)c(Oc4ccnc5[nH]ccc45)c3)cc2C(F)(F)F)CC1", "target": "CDK5", "assay": "target engagement in cells, chemoproteomics", "system": "Huh-7", "conditions": "1 µM", "inhibition [%]": -88.8}
{"SMILES": "CNCc1ccc(-c2cc(-c3nc(-c4ccc(S(=O)(=O)C(C)C)cc4)cnc3N)on2)cc1", "target": "CDK5 with p35", "assay": "enzyme activity", "conditions": "0.4 µM", "inhibition [%]": 0}
{"SMILES": "CNc1cc(Oc2cc(C(=O)Nc3cc(N4CCN(C)CC4)cc(C(F)(F)F)c3)ccc2C)ncn1", "target": "CDK5", "assay": "target engagement in cells, chemoproteomics", "system": "Huh-7", "conditions": "1 µM", "inhibition [%]": -37.2}
{"SMILES": "Cc1ccc(-n2nc(C(C)(C)C)cc2NC(=O)Nc2ccc(OCCN3CCOCC3)c3ccccc23)cc1", "target": "CDK5 with p25", "assay": "enzyme activity", "conditions": "10 µM", "inhibition [%]": 1}
{"SMILES": "COc1cc2ncnc(Nc3ccc(Oc4ccccc4)c(C)c3C)c2cc1OC", "target": "CDK5 with p35", "assay": "enzyme activity", "conditions": "1 µM", "inhibition [%]": -1}
